Series [1] has as its system Rattus norvegicus. Description: Induction of angioedema in normotensive rat assessed as increase in tracheal plasma extravasation by measuring Evans blue dye leakage into peritracheal tissue at 0.3 to 3 mg/kg, po. It counts as organism-based. As to conditions: in vivo; call rule not given here. In outline: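 Rat tracheal plasma extravasation model adapted from Sulpizio et al., used as a surrogate for upper-airway angioedema. Normotensive rats are dosed orally. Read-out is Evans Blue dye leakage into peritracheal tissue, compared with vehicle.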

For series [2], the target named is T1, Type-1 angiotensin II receptor (Homo sapiens, UniProt P30556).
T1 sequence (P30556 whole entry): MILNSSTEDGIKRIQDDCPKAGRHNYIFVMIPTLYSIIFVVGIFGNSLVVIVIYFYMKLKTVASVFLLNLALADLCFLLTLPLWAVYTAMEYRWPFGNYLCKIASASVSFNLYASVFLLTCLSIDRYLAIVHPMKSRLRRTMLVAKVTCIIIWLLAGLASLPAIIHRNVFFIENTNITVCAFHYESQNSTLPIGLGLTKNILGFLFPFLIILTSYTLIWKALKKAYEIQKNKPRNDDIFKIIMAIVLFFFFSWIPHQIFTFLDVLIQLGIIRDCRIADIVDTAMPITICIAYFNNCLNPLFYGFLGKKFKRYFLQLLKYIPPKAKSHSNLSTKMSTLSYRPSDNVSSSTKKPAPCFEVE
Briefly: Displacement of Europium-labeled angiotensin-2 from human AT1 receptor expressed in CHOK1 cell membranes after 120 mins by DELFIA.

Series [3] relates to Rattus norvegicus. Briefly: In vivo inhibition of NEP in Sprague-Dawley rat assessed as potentiation of ANP-induced elevation of urinary cGMP level at 3 mg/kg, iv treated for 5 mins at 15 mins post 2 doses of angiotensin-2 treatment at 15 minutes apart followed by ANP treatment measured up to 60 mins by EIA relative to control. It counts as functional. A digest of the protocol:
(§1)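 Rat pharmacodynamic assay with intravenous dosing to exclude oral absorption. AT1 antagonism is read in the same animal as inhibition of the angiotensin-II-evoked pressor response. NEP inhibition is read as potentiation of ANP-induced elevation of urinary cGMP output, relative to vehicle.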

The target in series [4] is Neprilysin (Homo sapiens, UniProt P08473). Briefly: Inhibition of NEP (unknown origin) preincubated for 10 mins followed by fluorogenic substrate addition and measured after 20 mins by fluorescence assay.
Chain of Neprilysin (P08473 whole entry): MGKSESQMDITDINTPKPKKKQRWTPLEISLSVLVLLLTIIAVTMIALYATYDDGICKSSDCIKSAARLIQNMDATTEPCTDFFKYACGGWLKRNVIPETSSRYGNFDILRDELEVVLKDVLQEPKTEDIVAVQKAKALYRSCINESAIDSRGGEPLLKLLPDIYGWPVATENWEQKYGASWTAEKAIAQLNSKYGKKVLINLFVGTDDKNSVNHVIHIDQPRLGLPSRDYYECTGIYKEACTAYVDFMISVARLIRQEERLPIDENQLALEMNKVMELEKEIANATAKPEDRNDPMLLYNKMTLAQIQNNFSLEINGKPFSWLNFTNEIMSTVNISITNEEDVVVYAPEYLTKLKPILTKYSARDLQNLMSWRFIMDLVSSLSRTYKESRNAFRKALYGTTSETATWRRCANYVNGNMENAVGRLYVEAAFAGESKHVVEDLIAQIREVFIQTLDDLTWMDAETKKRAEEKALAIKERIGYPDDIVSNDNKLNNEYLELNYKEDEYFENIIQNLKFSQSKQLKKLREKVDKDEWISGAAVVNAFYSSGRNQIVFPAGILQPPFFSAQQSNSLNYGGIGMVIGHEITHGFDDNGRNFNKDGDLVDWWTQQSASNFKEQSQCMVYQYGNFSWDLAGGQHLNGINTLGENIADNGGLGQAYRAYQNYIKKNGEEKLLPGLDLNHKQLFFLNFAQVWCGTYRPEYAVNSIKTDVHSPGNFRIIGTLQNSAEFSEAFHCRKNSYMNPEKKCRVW
For series [5], the system named is Rattus norvegicus. Briefly: Antihypertensive activity in spontaneously hypertensive rat assessed as reduction in mean arterial pressure administered via oral gavage in […] measured up to 24 hrs by telemetry method. It is filed as functional. A digest of the protocol:
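Conscious spontaneously hypertensive rats, dosed orally. Blood pressure is monitored by telemetry for 24 h after each dose. Sequential escalating doses of 3, 10, 30 and 100 mg/kg are given at 24 h intervals. Efficacy is the peak percent fall in MAP from baseline. Duration is the vehicle-adjusted % change in AUC over 24 h. Statistics: two-way ANOVA with Bonferroni post hoc.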

The subject of series [6] is Rattus norvegicus. Briefly: Antihypertensive activity in DOCA salt-induced CD-1 rat model of hypertension assessed as reduction in blood pressure administered via oral gavage in ascending cumulative doses […] measured up to 24 hrs by telemetry method. It counts as functional. In outline:
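Conscious DOCA-salt hypertensive rats, a low-renin model, dosed orally. Reduction in blood pressure is followed over time. ED10 is the dose giving an average 10% reduction in the 24 h average MAP.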

The target in series [7] is Angiotensin-converting enzyme (Homo sapiens, UniProt P12821). Description: Inhibition of recombinant human ACE using Mca-BK2 as substrate preincubated for 10 mins followed by fluorogenic substrate addition and measured after 20 mins by fluorescence assay.
Chain of Angiotensin-converting enzyme (P12821 whole entry): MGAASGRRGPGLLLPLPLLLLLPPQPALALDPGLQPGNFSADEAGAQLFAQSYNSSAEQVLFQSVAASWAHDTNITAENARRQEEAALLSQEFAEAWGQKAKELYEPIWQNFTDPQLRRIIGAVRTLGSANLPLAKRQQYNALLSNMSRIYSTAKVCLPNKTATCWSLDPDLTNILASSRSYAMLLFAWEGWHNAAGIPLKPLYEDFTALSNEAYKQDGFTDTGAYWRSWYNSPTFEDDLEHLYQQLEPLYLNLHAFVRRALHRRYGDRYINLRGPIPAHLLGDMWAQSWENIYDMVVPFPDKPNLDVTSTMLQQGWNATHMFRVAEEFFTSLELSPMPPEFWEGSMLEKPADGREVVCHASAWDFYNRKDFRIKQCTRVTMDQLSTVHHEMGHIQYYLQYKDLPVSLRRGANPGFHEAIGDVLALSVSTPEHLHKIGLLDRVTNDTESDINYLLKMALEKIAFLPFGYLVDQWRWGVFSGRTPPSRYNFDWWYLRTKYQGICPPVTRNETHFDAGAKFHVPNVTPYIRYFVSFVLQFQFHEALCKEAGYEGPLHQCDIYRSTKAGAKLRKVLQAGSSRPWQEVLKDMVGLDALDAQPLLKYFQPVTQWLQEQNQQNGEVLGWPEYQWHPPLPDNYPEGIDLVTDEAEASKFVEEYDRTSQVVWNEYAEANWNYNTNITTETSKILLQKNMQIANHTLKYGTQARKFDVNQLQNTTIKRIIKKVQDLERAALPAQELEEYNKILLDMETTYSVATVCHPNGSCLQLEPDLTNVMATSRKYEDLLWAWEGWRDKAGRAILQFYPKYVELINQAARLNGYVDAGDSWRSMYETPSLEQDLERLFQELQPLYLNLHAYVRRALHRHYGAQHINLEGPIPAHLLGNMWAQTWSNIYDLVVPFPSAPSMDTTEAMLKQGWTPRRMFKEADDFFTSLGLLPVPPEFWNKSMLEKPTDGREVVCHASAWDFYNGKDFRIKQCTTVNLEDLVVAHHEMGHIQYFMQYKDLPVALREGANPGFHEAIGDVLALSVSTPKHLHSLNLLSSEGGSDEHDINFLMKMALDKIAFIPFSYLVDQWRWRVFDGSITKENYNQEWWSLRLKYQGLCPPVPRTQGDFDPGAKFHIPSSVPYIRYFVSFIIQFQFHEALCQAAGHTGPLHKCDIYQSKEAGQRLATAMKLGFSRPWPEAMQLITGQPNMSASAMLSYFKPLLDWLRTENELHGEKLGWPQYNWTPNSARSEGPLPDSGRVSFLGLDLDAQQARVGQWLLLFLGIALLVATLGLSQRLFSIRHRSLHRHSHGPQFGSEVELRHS
The test system of series [8] is Rattus norvegicus. Briefly: Antihypertensive activity in spontaneously hypertensive rat assessed as reduction in mean arterial pressure administered via oral gavage in ascending cumulative doses […] measured up to 24 hrs in presence of NEP inhibitor candoxatril by telemetry method. It counts as functional.
The species entered for series [9] is Homo sapiens. Briefly: Selectivity ratio of IC50 for recombinant human ECE1 to IC50 for recombinant human NEP.
Series [10] deals with T2, Type-2 angiotensin II receptor (Homo sapiens, UniProt P50052).
T2 sequence (P50052 whole entry): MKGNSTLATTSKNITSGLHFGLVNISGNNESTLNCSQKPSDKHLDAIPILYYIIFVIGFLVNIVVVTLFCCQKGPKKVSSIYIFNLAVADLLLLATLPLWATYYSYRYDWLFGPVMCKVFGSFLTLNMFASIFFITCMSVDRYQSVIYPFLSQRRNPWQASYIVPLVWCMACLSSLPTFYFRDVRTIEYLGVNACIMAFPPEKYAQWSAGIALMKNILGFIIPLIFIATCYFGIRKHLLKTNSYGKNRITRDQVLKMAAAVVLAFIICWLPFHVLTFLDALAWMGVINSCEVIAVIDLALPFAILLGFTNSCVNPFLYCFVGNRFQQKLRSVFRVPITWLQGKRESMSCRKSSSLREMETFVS
Briefly: Displacement of Europium-labeled angiotensin-2 from human AT2 receptor expressed in CHOK1 cell membranes after 120 mins by DELFIA.

Series [11] has as its target T3, Type-1 angiotensin II receptor (Homo sapiens) (UniProt P30556).
T3 sequence (whole entry): T1 sequence (P30556 whole entry)
Description: Antagonist activity at AT1 receptor (unknown origin) by inositol phosphate accumulation assay relative to control. It counts as functional.

For series [12], the species on record is Homo sapiens. Briefly: Selectivity ratio of Ki for human AT2 receptor to Ki for human AT1 receptor.
In series [13] the target is aminopeptidase P (Xaa-Pro aminopeptidase, Homo sapiens). Description: Inhibition of APP (unknown origin).
The subject of series [14] is Rattus norvegicus. Briefly: In vivo antagonist activity at AT1 receptor in Sprague-Dawley rat assessed as inhibition of angiotensin-2-induced pressor response at 3 mg/kg, iv treated for 5 mins at 15 mins post 2 doses of angiotensin-2 treatment at 15 minutes apart followed by ANP treatment and subsequent angiotensin-2 re-challenge after 60 mins relative to control. It is filed as functional. A digest of the protocol:
as §1

Series [15] deals with T4, Endothelin-converting enzyme 1 (Homo sapiens, UniProt P42892).
T4 sequence (P42892 whole entry): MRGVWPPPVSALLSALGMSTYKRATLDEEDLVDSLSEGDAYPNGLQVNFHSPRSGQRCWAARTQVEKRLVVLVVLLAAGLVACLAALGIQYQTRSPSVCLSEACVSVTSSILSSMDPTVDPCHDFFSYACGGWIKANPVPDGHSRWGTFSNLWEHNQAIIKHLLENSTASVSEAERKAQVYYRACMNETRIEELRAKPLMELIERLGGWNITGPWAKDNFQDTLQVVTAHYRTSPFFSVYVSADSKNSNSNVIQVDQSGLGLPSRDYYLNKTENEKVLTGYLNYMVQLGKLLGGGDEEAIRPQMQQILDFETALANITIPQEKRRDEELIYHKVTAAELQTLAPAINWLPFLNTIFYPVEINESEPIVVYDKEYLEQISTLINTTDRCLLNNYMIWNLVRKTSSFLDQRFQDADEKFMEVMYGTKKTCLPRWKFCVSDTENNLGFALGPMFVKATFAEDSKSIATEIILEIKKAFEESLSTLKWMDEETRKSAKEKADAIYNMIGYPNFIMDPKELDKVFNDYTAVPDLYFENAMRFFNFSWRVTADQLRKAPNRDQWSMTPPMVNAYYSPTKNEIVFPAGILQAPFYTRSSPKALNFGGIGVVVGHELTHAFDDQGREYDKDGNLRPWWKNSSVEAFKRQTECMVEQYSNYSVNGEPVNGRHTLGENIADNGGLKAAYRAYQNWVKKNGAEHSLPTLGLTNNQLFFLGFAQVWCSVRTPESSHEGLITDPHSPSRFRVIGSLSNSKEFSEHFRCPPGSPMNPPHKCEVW
Description: Inhibition of recombinant human ECE1.

Where only a bound is given, the exact number is not on record here.

As a reminder, the Ki is a dissociation constant, usually derived from enzyme kinetics or from competition with a known ligand. High values mean weaker binding, low ones tighter binding. As usually defined, the IC50 is the concentration at which inhibition is half-maximal. In general, inhibition in vivo refers to the change of the read-out against control, counted positive when it falls.

`O=C(N[C@H]1CCS[C@H]2CCC[C@@H](C(=O)O)N2C1=O)[C@@H](S)Cc1ccccc1` [OMAPATRILAT]: the figures for the Activity entry in [1] and in series [5] were “Non-Toxic” and “Dose-dependent effect”, respectively. In [2], this compound gave a Ki greater than 10000 nM. Moreover, the “fold change (FC)” value in series [3] is recorded as 5.3. The IC50 was 0.2 nM in [4] and 0.1 nM in [7]. The ED10 in series [5] was determined as 15 mg/kg; in series [6] it was 66 mg/kg.
For `CCCCC(=O)N(Cc1ccc(-c2ccccc2-c2nnn[nH]2)cc1)[C@H](C(=O)O)C(C)C`, the ED10 in series [8] is 15 mg/kg; in [5], 17 mg/kg. In addition, in series [5], the Activity entry is “Dose-dependent effect”.
`CCOc1nc(CC)c(CNC(=O)[C@@H](S)CC(C)C)n1Cc1ccc(-c2ccccc2C(=O)O)cc1F`: the Ratio IC50 in series [9] turned out to be 120. Moreover, the Ki was 2510 nM in series [10] and 1.26 nM in [2]. For the same compound, the % IP accumulation in [11] is less than 5%. The Ratio Ki in [12] worked out at 2000. Besides, the IC50 was greater than 10000 nM in series [13], 79.4 nM in [15] and greater than 10000 nM in series [7]. The inhibition in vivo at 3 mg/kg in series [14] turned out to be 76%. Also, in series [3], the “fold change (FC)” value turned out to be 3.5. The Activity entry in series [5] and in [6] was “Dose-dependent effect” in each case. In addition, the ED10 was 13 mg/kg in series [5] and 44 mg/kg in series [6].

Source of the values: ChEMBL document CHEMBL4308919, “Discovery of TD-0212, an Orally Active Dual Pharmacology AT1 Antagonist and Neprilysin Inhibitor (ARNI)” (ACS Med Chem Lett, 2019).
